# Experimental data from PubChem BioAssay AID651787 (The Scripps Research Institute Molecular Screening Center, 2012).
# Among all 2,400 compounds or so, about 1,200 (50%) were called active. So high a share suggests a set chosen from earlier hits. The list is a sample of the results. Values without a mark were called inactive.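 Rule for the calls: active = activation above the run cutoff, the mean activation over all tested wells plus 3 SD (cut at about 12% in these data); inactive = the rest.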
# Assay: nonselective calcium mobilization agonists, CHO-Ga16 cells, counter-screen for hTAAR1 agonist project, cell-based, fluorescence, CHO-Ga16 parental line (AID 651787)
# Details: Fluo-8 calcium fluorescence, at 3 µM, stronger effect = higher value, normalized to maximal ATP response, DMSO zero
# In short: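 Test system: CHO-Gα16 parental cells without hTAAR1. Amount: 750 cells in each well. Incubation: 17-24 h seeding, dye 75 min 37 °C, 30 min RT. Measured by: Fluo-8 calcium-dye fluorescence. Evaluation: % activation from peak-to-basal fluorescence ratio, DMSO to ATP scale. Control set: DMSO (0%) and EC100 ATP (100%).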
row,Compound,activation
1,CCCCCc1c(-c2ccc(OC)c(OC)c2)ncn1CCc1ccccc1OC,17.4% (active)
2,c1ccc2c(c1)C(=NC1CCCCC1)NC2=NC1CCCCC1,59.9% (active)
3,Cc1ccc(O)c(NC(=S)NC(=O)COc2ccc(Br)cc2)c1,101% (active)
4,CN(C)CCCN(C(=O)c1ccc(S(=O)(=O)N2CCCCCC2)cc1)c1nc2ccc(Br)cc2s1,36.2% (active)
5,CCCCOc1ccc(CSC(=N)N)cc1[N+](=O)[O-],22.3% (active)
6,O=C(CSc1nc(-c2ccco2)cc(C(F)(F)F)n1)NCc1cccs1,0.35%
7,COc1ccc(Cl)cc1C(=O)NNC(=S)NC(=O)/C=C/c1ccco1,83.3% (active)
8,Cc1ccccc1NC(=S)NC(=O)Cc1ccc(Cl)cc1,41.1% (active)
9,CC(NC(=O)c1cc(-c2ccccc2)on1)c1ccccc1 (stereo not drawn),37.5% (active)
10,O=C(N[C@H](C(=O)N1CCC[C@H]1C(=O)NCCc1ccccc1Cl)c1ccccc1)c1ccccc1,1.78%
11,c1ccc(-c2csc(N3CCc4ccccc4C3)n2)cc1,0.58%
12,Nc1cccc2c1C(=O)N(Cc1nnc(-c3ccccc3Br)o1)C2=O,60.4% (active)
13,CN(C(=O)CN(CCO)CC(=O)N(C)C(C)(C)Cc1ccccc1)C(C)(C)Cc1ccccc1,84.7% (active)
14,CCCCCc1c(-c2cccc(Br)c2)ncn1CCc1ccccc1OC,10.8%
15,CCCCc1c(-c2ccc(Cl)cc2)ncn1CCc1ccccc1OC,16.1% (active)
16,CN(C)CCCN(C(=O)c1ccc(S(=O)(=O)N2CCCc3ccccc32)cc1)c1nc2ccc(F)cc2s1,37.7% (active)
17,c1ccc(CCN2CN=C(Nc3nc4ccccc4o3)NC2)cc1,0.14%
18,Cc1ccc(Sc2cc(N3CCOCC3)nc(-c3ccccc3)n2)cc1,4.27%
19,O=c1cnnc(Nc2ccccc2)[nH]1,4.92%
20,O=C(NCCc1ccccc1)C(=O)NCC1OCCN1S(=O)(=O)c1cccs1 (stereo not drawn),1.98%
21,O=C(O)C1C2C=CC(O2)C1C(=O)NCCc1cccc(Cl)c1 (stereo not drawn),2.07%
22,N#Cc1ccc(OCCCN2CCC(C(O)(c3ccccc3)c3ccccc3)CC2)c(F)c1,21.1% (active)
23,COc1ccc(CC(N)c2csc(NC(=O)Cc3ccccc3)n2)cc1 (stereo not drawn),15.8% (active)
24,Cc1cc(=O)oc2c(C)c(OCC(=O)NCCN3CCOCC3)ccc12,4.41%

row,Compound,activation
1,CSc1nc(N)c(C#N)c(-c2ccccc2Cl)c1C#N,54.2% (active)
2,CCc1ccc(-c2nn(-c3ccccc3)cc2CSC(=N)N)cc1,26.4% (active)
3,COc1ccc(OC)c(C(c2nnnn2C(C)(C)C)N2CCc3ccccc3C2)c1 (stereo not drawn),-0.7%
4,COc1ccc(C(=O)NNC(=S)NC(=O)c2ccccc2)cc1,94.4% (active)
5,CCCCCC(=O)NC(=S)NNC(=O)c1ccc([N+](=O)[O-])cc1,91.4% (active)
6,CCCc1cc(C(=O)Nc2ccc(C(=O)OC)cc2)cs1,4.88%
7,S=C(NCCc1ccccc1)N1CCn2cccc2C1c1ccncc1 (stereo not drawn),12.7% (active)
8,COc1ccc(C(=O)CN2C(=O)NC(C)(c3ccc(C)cc3)C2=O)cc1OC (stereo not drawn),20.1% (active)
9,O=C1CCCC(O)=C1C=NCCc1ccccc1,5.18%
10,O=C(COC(=O)Cc1ccccc1F)NCCc1ccccc1,0.47%
11,CCCOc1ccc(-c2c(C(=O)N/N=C/c3ccco3)nnn2-c2nonc2N)cc1,39.5% (active)
12,O=C(c1noc2c1CCCC2)N1CCc2ccccc2C1,3.31%
13,CCCCCc1c(Cc2ccccc2)ncn1CCc1ccccc1OC,17% (active)
14,O=C1CCCN2N=C(SCC(=O)Nc3ccc(Br)cc3)SC2=N1,8.82%
15,Cn1c(=O)c(=O)n(C)c2cc(S(=O)(=O)NCCc3ccccc3)ccc21,0.95%
16,O=C(Nc1ccccc1)Nc1nnc(COc2ccccc2F)s1,8.56%
17,COc1ccc2c(c1)OC(O)(C(F)(F)C(F)F)CC2=O (stereo not drawn),27.7% (active)
18,Cc1cc2nc3c(=O)[nH]c(=O)nc-3n(C[C@H](O)[C@H](O)[C@H](O)CO)c2cc1C,138% (active)
19,NC(c1ccccc1)c1csc(NC(=O)Nc2cccc(C(F)(F)F)c2)n1 (stereo not drawn),37% (active)
20,CC(C)(C)CC(=O)Nc1nc(C(N)Cc2ccc(C(F)(F)F)cc2)cs1 (stereo not drawn),79.7% (active)
21,COc1ccc(NC(=O)C(=O)NCC(c2ccco2)N2CCc3ccccc3C2)cc1 (stereo not drawn),0.06%
22,O=C(Nc1cccc(NC(=O)c2ccc(Br)cc2)c1)c1ccccc1,5.7%
23,CCC(c1nnnn1Cc1ccco1)N(CCc1ccccc1)Cc1cc2cccc(C)c2[nH]c1=O (stereo not drawn),8.41%
24,CCc1c(-c2ccccc2OC)ncn1CCc1ccccc1OC,5.18%
